Assay results reported in ChEMBL document CHEMBL4257484, “Membrane-active antimicrobial poly(amino-modified alkyl) β-cyclodextrins synthesized via click reactions” (Medchemcomm, 2018).
Converted amounts (≈) assume the structure as drawn. Bridge positions count the residues as written; N and C are the ends. Square brackets hold non-standard residues; d marks the D form. Peptide text beside a SMILES is read from it. * marks the point of attachment. Octanoyl(6-Me) = CCC(C)CCCCC(=O)*; Orn = NCCC[C@H](N)C(=O)O; Dab = NCC[C@H](N)C(=O)O

What was measured:
[1] = tested on: Escherichia coli; assay: Antibacterial activity against drug-sensitive Escherichia coli K-12 W3110 after 20 hrs by liquid microdilution method; assay type: functional; conditions: K-12 substr. W3110, 20 h
Method in brief: (§1)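 Two-fold serial dilutions of compound in Mueller–Hinton broth, inoculated with 1 × 10^4 cells and cultured at 37 °C for 20 h in microtiter wells.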

[2] = tested on: Pseudomonas aeruginosa; assay: Antibacterial activity against drug-sensitive Pseudomonas aeruginosa PAO1 after 20 hrs by liquid microdilution method; assay type: functional; conditions: PAO1, 20 h; method in brief: as §1
[3] = tested on: Staphylococcus aureus; assay: Antibacterial activity against methicillin-sensitive Staphylococcus aureus FDA 209P after 20 hrs by liquid microdilution method; assay type: functional; method in brief: as §1
[4] = tested on: Bacillus subtilis; assay: Antibacterial activity against drug-sensitive Bacillus subtilis 168 after 20 hrs by liquid microdilution method; assay type: functional; conditions: subsp. subtilis str. 168, 20 h; method in brief: as §1
[5] = tested on: Salmonella typhimurium; assay: Antibacterial activity against drug-sensitive Salmonella typhimurium LT2 after 20 hrs by liquid microdilution method; assay type: functional, Salmonella enterica subsp. enterica serovar Typhimurium; conditions: Salmonella enterica, LT2, 20 h; method in brief: as §1
[6] = tested on: Streptococcus agalactiae; assay: Antibacterial activity against drug-resistant Streptococcus agalactiae B1 after 18 to 20 hrs by agar dilution method; assay type: functional
Method in brief: (§2)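 Agar dilution per CLSI. Overnight broth cultures were diluted 100-fold, and one loopful (about 10^5 to 10^4 CFU) was spotted onto agar plates containing the CD. Growth was scored after 18–20 h at 37 °C. MIC values are in µM.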

[7] = tested on: Staphylococcus aureus; assay: Antibacterial activity against methicillin-resistant Staphylococcus aureus MS29202 after 18 to 20 hrs by agar dilution method; assay type: functional; method in brief: as §2
[8] = Hemolytic activity in rabbit RBC at 5 uM after 20 mins relative to control; assay type: ADME, cell-based, Oryctolagus cuniculus, Erythrocyte; conditions: rabbit red blood cells (erythrocytes), read-out: Activity
Method in brief: (§3)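 Rabbit erythrocytes suspended in 150 mM NaCl/10 mM Hepes-NaOH, pH 7.4, at 0.5% hematocrit (final) and incubated with compound at 37 °C. The table footnote gives 20 min; the methods section gives 30 min. Hemolysis was read as absorbance at 540 nm, with 50 µM lysolecithin defining 100% hemolysis.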

[9] = tested on: Enterococcus faecium; assay: Antibacterial activity against drug-resistant Enterococcus faecium MS29120 after 18 to 20 hrs by agar dilution method; assay type: functional; method in brief: as §2
[10] = tested on: Enterococcus faecalis; assay: Antibacterial activity against vancomycin-resistant Enterococcus faecalis MS29016 after 18 to 20 hrs by agar dilution method; assay type: functional; method in brief: as §2
[11] = Lipophilicity, log P of the compound; assay type: physicochemical; conditions: octanol/water
[12] = tested on: Enterococcus faecalis; assay: Antibacterial activity against drug-resistant Enterococcus faecalis MS29030 after 18 to 20 hrs by agar dilution method; assay type: functional; method in brief: as §2
[13] = Hemolytic activity in rabbit RBC at 1 uM after 20 mins relative to control; assay type: ADME, cell-based, Oryctolagus cuniculus, Erythrocyte; conditions: rabbit red blood cells (erythrocytes), read-out: Activity; method in brief: as §3
[14] = Hemolytic activity in rabbit RBC at 2 uM after 20 mins relative to control; assay type: ADME, cell-based, Oryctolagus cuniculus, Erythrocyte; conditions: rabbit red blood cells (erythrocytes), read-out: Activity; method in brief: as §3
[15] = Hemolytic activity in rabbit RBC at 50 uM after 20 mins relative to control; assay type: ADME, cell-based, Oryctolagus cuniculus, Erythrocyte; conditions: rabbit red blood cells (erythrocytes), read-out: Activity; method in brief: as §3
[16] = Hemolytic activity in rabbit RBC at 20 uM after 20 mins relative to control; assay type: ADME, cell-based, Oryctolagus cuniculus, Erythrocyte; conditions: rabbit red blood cells (erythrocytes), read-out: Activity; method in brief: as §3
[17] = Hemolytic activity in rabbit RBC at 10 uM after 20 mins relative to control; assay type: ADME, cell-based, Oryctolagus cuniculus, Erythrocyte; conditions: rabbit red blood cells (erythrocytes), read-out: Activity; method in brief: as §3

Structure (SMILES) | MIC [1] | MIC [2] | MIC [3] | MIC [4] | MIC [5] | MIC [6] | MIC [7] | hemolysis at 20 min, 5 µM [8] | MIC [9] | MIC [10] | logP [11] | MIC [12] | hemolysis at 20 min, 1 µM [13] | hemolysis at 20 min, 2 µM [14] | hemolysis at 20 min, 50 µM [15] | hemolysis at 20 min, 20 µM [16] | hemolysis at 20 min, 10 µM [17]
CC(C)C[C@@H]1NC(=O)[C@H](CCCN)NC(=O)[C@H](C(C)C)NC(=O)[C@@H]2CCCN2C(=O)[C@@H](Cc2ccccc2)NC(=O)[C@H](CC(C)C)NC(=O)[C@H](CCCN)NC(=O)[C@H](C(C)C)NC(=O)[C@@H]2CCCN2C(=O)[C@@H](Cc2ccccc2)NC1=O (cyclo(V[Orn]L[dF]PV[Orn]L[dF]P)) | 28 µM (≈ 32 µg/mL) | 56 µM (≈ 63.9 µg/mL) | 7 µM (≈ 7.99 µg/mL) | – | – | – | – | – | – | – | – | – | – | – | – | – | –
CCC(C)CCCCC(=O)N[C@@H](CCN)C(=O)N[C@H](C(=O)N[C@@H](CCN)C(=O)N[C@H]1CCNC(=O)[C@H]([C@@H](C)O)NC(=O)[C@H](CCN)NC(=O)[C@H](CCN)NC(=O)[C@H](CC(C)C)NC(=O)[C@@H](Cc2ccccc2)NC(=O)[C@H](CCN)NC1=O)[C@@H](C)O (stereo partly drawn) ({Octanoyl(6-Me)}-[Dab]T[Dab][Dab][Dab][dF]L[Dab][Dab]T; lactam 4-C) | 1 µM (≈ 1.2 µg/mL) | 1 µM (≈ 1.2 µg/mL) | 23 µM (≈ 27.7 µg/mL) | 6 µM (≈ 7.22 µg/mL) | 1 µM (≈ 1.2 µg/mL) | – | – | – | – | – | – | – | – | – | – | – | –
CCCCCCC(N)c1cn(C[C@H]2O[C@@H]3O[C@H]4[C@H](O)[C@@H](O)[C@@H](O[C@H]5[C@H](O)[C@@H](O)[C@@H](O[C@H]6[C@H](O)[C@@H](O)[C@@H](O[C@H]7[C@H](O)[C@@H](O)[C@@H](O[C@H]8[C@H](O)[C@@H](O)[C@@H](O[C@H]9[C@H](O)[C@@H](O)[C@@H](O[C@H]2[C@H](O)[C@H]3O)O[C@@H]9Cn2cc(C(N)CCCCCC)nn2)O[C@@H]8Cn2cc(C(N)CCCCCC)nn2)O[C@@H]7Cn2cc(C(N)CCCCCC)nn2)O[C@@H]6Cn2cc(C(N)CCCCCC)nn2)O[C@@H]5Cn2cc(C(N)CCCCCC)nn2)O[C@@H]4Cn2cc(C(N)CCCCCC)nn2)nn1 (stereo partly drawn) | 10 µM (≈ 22.8 µg/mL) | 21 µM (≈ 48 µg/mL) | 3 to 10 µM (≈ 6.85 to 22.8 µg/mL) | 5 µM (≈ 11.4 µg/mL) | 10 µM (≈ 22.8 µg/mL) | 10 µM (≈ 22.8 µg/mL) | 10 µM (≈ 22.8 µg/mL) | 101% | 21 µM (≈ 48 µg/mL) | 21 µM (≈ 48 µg/mL) | -0.18 | 42 µM (≈ 96 µg/mL) | 10% | 37% | 118% | 113% | 109%
O[C@@H]1[C@@H](O)[C@H]2O[C@H]3[C@H](O)[C@@H](O)[C@@H](O[C@H]4[C@H](O)[C@@H](O)[C@@H](O[C@H]5[C@H](O)[C@@H](O)[C@@H](O[C@H]6[C@H](O)[C@@H](O)[C@@H](O[C@H]7[C@H](O)[C@@H](O)[C@@H](O[C@H]8[C@H](O)[C@@H](O)[C@@H](O[C@@H]1[C@@H](Cn1cc(CNCc9ccccc9)nn1)O2)O[C@@H]8Cn1cc(CNCc2ccccc2)nn1)O[C@@H]7Cn1cc(CNCc2ccccc2)nn1)O[C@@H]6Cn1cc(CNCc2ccccc2)nn1)O[C@@H]5Cn1cc(CNCc2ccccc2)nn1)O[C@@H]4Cn1cc(CNCc2ccccc2)nn1)O[C@@H]3Cn1cc(CNCc2ccccc2)nn1 | 21 µM (≈ 48.9 µg/mL) | 21 µM (≈ 48.9 µg/mL) | 5 µM (≈ 11.6 µg/mL) | 5 µM (≈ 11.6 µg/mL) | 21 µM (≈ 48.9 µg/mL) | 21 µM (≈ 48.9 µg/mL) | 41 µM (≈ 95.4 µg/mL) | 4% | 41 µM (≈ 95.4 µg/mL) | 41 µM (≈ 95.4 µg/mL) | -0.26 | > 41 µM | 2% | 4% | 11% | 3% | 2%
O[C@@H]1[C@@H](O)[C@H]2O[C@H]3[C@H](O)[C@@H](O)[C@@H](O[C@H]4[C@H](O)[C@@H](O)[C@@H](O[C@H]5[C@H](O)[C@@H](O)[C@@H](O[C@H]6[C@H](O)[C@@H](O)[C@@H](O[C@H]7[C@H](O)[C@@H](O)[C@@H](O[C@H]8[C@H](O)[C@@H](O)[C@@H](O[C@@H]1[C@@H](Cn1cc(CNCC9CCCCC9)nn1)O2)O[C@@H]8Cn1cc(CNCC2CCCCC2)nn1)O[C@@H]7Cn1cc(CNCC2CCCCC2)nn1)O[C@@H]6Cn1cc(CNCC2CCCCC2)nn1)O[C@@H]5Cn1cc(CNCC2CCCCC2)nn1)O[C@@H]4Cn1cc(CNCC2CCCCC2)nn1)O[C@@H]3Cn1cc(CNCC2CCCCC2)nn1 | 5 µM (≈ 11.8 µg/mL) | 20 µM (≈ 47.4 µg/mL) | 3 to 10 µM (≈ 7.11 to 23.7 µg/mL) | 3 µM (≈ 7.11 µg/mL) | 10 µM (≈ 23.7 µg/mL) | 40 µM (≈ 94.8 µg/mL) | 40 µM (≈ 94.8 µg/mL) | 13% | 20 µM (≈ 47.4 µg/mL) | 40 µM (≈ 94.8 µg/mL) | -0.16 | > 40 µM | 0% | 0% | 107% | 78% | 38%
NC(CCc1ccccc1)c1cn(C[C@H]2O[C@@H]3O[C@H]4[C@H](O)[C@@H](O)[C@@H](O[C@H]5[C@H](O)[C@@H](O)[C@@H](O[C@H]6[C@H](O)[C@@H](O)[C@@H](O[C@H]7[C@H](O)[C@@H](O)[C@@H](O[C@H]8[C@H](O)[C@@H](O)[C@@H](O[C@H]9[C@H](O)[C@@H](O)[C@@H](O[C@H]2[C@H](O)[C@H]3O)O[C@@H]9Cn2cc(C(N)CCc3ccccc3)nn2)O[C@@H]8Cn2cc(C(N)CCc3ccccc3)nn2)O[C@@H]7Cn2cc(C(N)CCc3ccccc3)nn2)O[C@@H]6Cn2cc(C(N)CCc3ccccc3)nn2)O[C@@H]5Cn2cc(C(N)CCc3ccccc3)nn2)O[C@@H]4Cn2cc(C(N)CCc3ccccc3)nn2)nn1 (stereo partly drawn) | 20 µM (≈ 48.5 µg/mL) | > 40 µM | 20 µM (≈ 48.5 µg/mL) | 5 µM (≈ 12.1 µg/mL) | > 40 µM | 20 µM (≈ 48.5 µg/mL) | 20 µM (≈ 48.5 µg/mL) | 17% | 20 µM (≈ 48.5 µg/mL) | 40 µM (≈ 97 µg/mL) | -0.25 | 40 µM (≈ 97 µg/mL) | 4% | 6% | 113% | 94% | 47%
O[C@@H]1[C@@H](O)[C@H]2O[C@H]3[C@H](O)[C@@H](O)[C@@H](O[C@H]4[C@H](O)[C@@H](O)[C@@H](O[C@H]5[C@H](O)[C@@H](O)[C@@H](O[C@H]6[C@H](O)[C@@H](O)[C@@H](O[C@H]7[C@H](O)[C@@H](O)[C@@H](O[C@H]8[C@H](O)[C@@H](O)[C@@H](O[C@@H]1[C@@H](Cn1cc(CNCC9CC9)nn1)O2)O[C@@H]8Cn1cc(CNCC2CC2)nn1)O[C@@H]7Cn1cc(CNCC2CC2)nn1)O[C@@H]6Cn1cc(CNCC2CC2)nn1)O[C@@H]5Cn1cc(CNCC2CC2)nn1)O[C@@H]4Cn1cc(CNCC2CC2)nn1)O[C@@H]3Cn1cc(CNCC2CC2)nn1 | > 45 µM | > 45 µM | > 45 µM | > 45 µM | > 45 µM | – | – | 0% | – | – | -1.4 | – | 0% | 0% | 0% | 0% | 0%
